Assay results of several laboratories.
Lines come from different studies, so protocols differ.
Target: Mitogen-activated protein kinase 10 (MAPK10, Homo sapiens, UniProt P53779)

| Compound | assay | conditions | measurement | value |
| --- | --- | --- | --- | --- |
| COc1ncccc1-c1cnn2ccc(N3CCN(C(=O)OC(C)C)CC3)nc12 | binding, competition with immobilised ligand | 1 µM | remaining binding | 100% |
| Cn1cncc1[C@](O)(COc1ccc(C#N)cc1-c1ccc(OC(F)(F)F)cc1)c1ccc(C#N)cc1 | cell-free assay, competition with immobilised ligand | 1 µM | remaining binding | 70% |
| CC(C)(C)c1cc(C=C(C#N)C#N)cc(Br)c1O | enzyme activity, inhibitor | 0.5 µM | remaining activity | 92.5% |
| NC(=O)c1nc(Nc2ccccc2)sc1NC(=O)C1CCCCC1 | cell-free assay, competition with immobilised ligand | 10 µM | remaining binding | 5.4% |
| COc1cc(Nc2ncc(F)c(Nc3ccc4c(n3)NC(=O)C(C)(C)O4)n2)cc(OC)c1OC | binding, competition with immobilised ligand | 10 µM | inhibition | 100% |
| Cc1nn(C)cc1-c1nc2c(N3CCN(Cc4ccc(Cl)cc4)CC3)c(Cl)cnc2[nH]1 | binding, competition with immobilised ligand | 1 µM | remaining binding | 100% |
| O=c1[nH]c2ccccc2n1C1CCN(Cc2ccc(-c3[nH]c4cc5ncnc5cc4nc3-c3ccccc3)cc2)CC1 | cell-free assay | 0.5 µM | remaining signal | 96% |
| N#CC1(c2ccccn2)CCN(Cc2cc(C(=O)O)c(=O)n3ccccc23)CC1 | cell-free assay, competition with immobilised ligand | 1 µM | remaining binding | 82% |
| Cn1cc(-c2cc(F)cc(N3CCn4c(cc5c4CCCC5)C3=O)c2CO)cc(Nc2ccc(N3CCN(C4COC4)CC3)cn2)c1=O | enzyme activity, inhibitor | 0.1 µM | inhibition | 5% |
| Nc1ncc(-c2nc(N3CCOCC3)nc(N3CCOCC3)n2)c(C(F)F)n1 | binding, competition with immobilised ligand | 10 µM | remaining binding | 90% |
